# According to ChEMBL document CHEMBL4813947, “New dual ATP-competitive inhibitors of bacterial DNA gyrase and topoisomerase IV active against ESKAPE pathogens” (Eur J Med Chem, 2021):
# Columns and labels:
# [1] = Inhibition of Escherichia coli topoisomerase assessed as reduction in relaxation of supercoiled pNO1 DNA measured after 30 mins by fluorescence assay
# In short: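 Enzyme run per an earlier-reported procedure; IC50 fitted from seven inhibitor concentrations, mean of three independent measurements.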
# Staphylococcus aureus [2] = assay: Antibacterial activity against methicillin-resistant Staphylococcus aureus ATCC 43300 assessed as inhibition of bacterial growth by CLSI protocol based broth microdilution assay; type: functional
# In short: (§1)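 Minimum inhibitory concentration by standard serial broth microdilution following CLSI guidelines. Medium was MHBII broth (22 g/L powder: beef extract, casein acid hydrolysate, starch), with MHBII agar (14 g agar per L broth). Where noted, assayed without and with efflux pump substrate phenylalanine-arginine β-naphthylamide (PAβN).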
# Staphylococcus aureus [3] = assay: Antibacterial activity against methicillin-resistant Staphylococcus aureus ATCC 43300 harboring GyrB R144I mutant assessed as inhibition of bacterial growth by CLSI protocol based broth microdilution assay; type: functional; in short: as §1
# Escherichia coli = assay: Antibacterial activity against Escherichia coli MG1655 harboring GyrB R136C mutant assessed as inhibition of bacterial growth in presence of efflux pump inhibitor PAbetaN by CLSI protocol based broth microdilution assay; type: functional; in short: as §1
# [4] = molecular target: DNA topoisomerase 2-alpha (Homo sapiens, UniProt P11388); assay: Inhibition of human topoisomerase 2alpha assessed as reduction in relaxation of supercoiled DNA fluorescence-based microplate reader assay
# Sequence of DNA topoisomerase 2-alpha (P11388 whole entry): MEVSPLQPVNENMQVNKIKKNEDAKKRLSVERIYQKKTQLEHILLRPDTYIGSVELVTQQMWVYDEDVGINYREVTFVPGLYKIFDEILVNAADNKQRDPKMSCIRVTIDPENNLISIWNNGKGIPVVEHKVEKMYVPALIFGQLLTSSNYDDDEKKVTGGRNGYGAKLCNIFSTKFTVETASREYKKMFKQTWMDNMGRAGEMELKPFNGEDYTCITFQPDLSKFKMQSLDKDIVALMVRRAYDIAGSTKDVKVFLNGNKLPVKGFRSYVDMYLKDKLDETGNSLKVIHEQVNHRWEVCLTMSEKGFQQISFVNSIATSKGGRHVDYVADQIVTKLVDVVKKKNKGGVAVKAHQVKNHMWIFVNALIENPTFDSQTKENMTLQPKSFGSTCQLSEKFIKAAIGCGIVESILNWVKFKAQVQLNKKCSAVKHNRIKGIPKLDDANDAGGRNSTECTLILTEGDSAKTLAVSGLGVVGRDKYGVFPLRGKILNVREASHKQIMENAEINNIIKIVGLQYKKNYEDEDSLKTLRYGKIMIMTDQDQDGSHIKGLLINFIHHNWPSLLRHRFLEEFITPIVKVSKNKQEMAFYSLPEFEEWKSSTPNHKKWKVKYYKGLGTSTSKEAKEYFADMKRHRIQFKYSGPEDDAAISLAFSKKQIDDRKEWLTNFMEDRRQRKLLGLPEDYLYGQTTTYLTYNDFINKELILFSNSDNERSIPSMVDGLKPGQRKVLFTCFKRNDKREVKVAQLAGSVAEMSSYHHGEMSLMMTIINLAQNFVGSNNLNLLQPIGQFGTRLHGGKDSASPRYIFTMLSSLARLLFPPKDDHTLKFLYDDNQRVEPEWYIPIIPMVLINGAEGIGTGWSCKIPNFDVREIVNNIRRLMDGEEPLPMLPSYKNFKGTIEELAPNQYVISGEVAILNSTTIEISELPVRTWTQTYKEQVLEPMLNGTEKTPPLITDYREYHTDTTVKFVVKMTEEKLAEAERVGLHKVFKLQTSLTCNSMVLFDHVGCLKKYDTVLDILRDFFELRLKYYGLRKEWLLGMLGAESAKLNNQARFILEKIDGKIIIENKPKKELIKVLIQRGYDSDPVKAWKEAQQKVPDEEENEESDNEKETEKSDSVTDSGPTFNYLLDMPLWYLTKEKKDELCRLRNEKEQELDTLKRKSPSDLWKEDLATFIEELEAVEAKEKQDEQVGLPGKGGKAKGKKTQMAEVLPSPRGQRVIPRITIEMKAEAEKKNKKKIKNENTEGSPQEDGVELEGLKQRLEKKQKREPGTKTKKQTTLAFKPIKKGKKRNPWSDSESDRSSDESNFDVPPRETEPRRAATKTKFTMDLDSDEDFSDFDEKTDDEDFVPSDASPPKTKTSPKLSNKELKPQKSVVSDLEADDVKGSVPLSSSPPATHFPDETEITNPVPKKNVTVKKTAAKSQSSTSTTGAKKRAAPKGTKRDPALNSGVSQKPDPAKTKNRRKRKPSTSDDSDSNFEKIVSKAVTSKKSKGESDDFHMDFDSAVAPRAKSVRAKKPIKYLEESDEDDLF
# In short: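 Human topoisomerase IIα, 1.5 U with 0.75 µg supercoiled pNO1 plasmid, 1 mM ATP, pH 7.5 Tris/MgCl2/NaCl/DTT buffer, 37 °C 30 min. Stopped with TF buffer pH 5.0, then triplex capture on immobilized biotinylated oligonucleotide 30 min at room temperature. Dye fluorescence read (ex 485/em 537 nm). IC50 from seven concentrations, mean of three runs; etoposide control.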
# Staphylococcus aureus [5] = assay: Ratio of MIC for methicillin-resistant Staphylococcus aureus ATCC 43300 harboring GyrB R144I mutant to MIC for methicillin-resistant wild type Staphylococcus aureus ATCC 43300; type: functional
# Staphylococcus aureus [6] = assay: Ratio of MIC for methicillin-resistant Staphylococcus aureus ATCC 43300 harboring GyrB T173A mutant to MIC for methicillin-resistant wild type Staphylococcus aureus ATCC 43300; type: functional
# HepG2 = assay: Cytotoxicity against human HepG2 cells upto 100 uM by lactate dehydrogenase assay; type: cell-based
# In short: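 HepG2 or MCF-7 cells grown in EMEM with 2 mM L-glutamine, penicillin/streptomycin, 10% FBS at 37 °C, 5% CO2; LDH release kit per manufacturer, test concentrations up to 100 µM.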
# [7] = Ratio of genotoxicity in CHO-K1 cells by invitro micronucleus test to MIC for vancomycin-resistant Staphylococcus aureus ATCC 700699; type: toxicity, cell-based; conditions: hamster
# [8] = Ratio of genotoxicity in CHO-K1 cells in presence of rat liver S9 fraction by invitro micronucleus test to MIC for vancomycin-resistant Staphylococcus aureus ATCC 700699; type: toxicity, cell-based; conditions: CHO-K1 cells with rat liver S9 fraction
# [9] = Drug metabolism in rat liver S9 fraction assessed as hydroxylated methyl-pyrrole moiety metabolite; type: ADME, subcellular
compound,measurement,setting,value
Cc1[nH]c(C(=O)Nc2nc3c(OCc4ccsc4)cc(C(=O)O)cc3s2)c(Cl)c1Cl,IC50,[1],340 nM
same,MIC,Staphylococcus aureus [2],0.0625 µg/mL
same,MIC,Staphylococcus aureus [3],0.25 µg/mL
same,MIC,Escherichia coli,2 µg/mL
same,INH,[4],45 µM
same,Ratio,Staphylococcus aureus [5],4
same,Ratio,Staphylococcus aureus [6],2
same,Activity,HepG2,Non-Toxic
same,selectivity ratio,[7],247
same,selectivity ratio,[8],957
same,Drug metabolism,[9],Metabolite_Detected
